According to ChEMBL document CHEMBL3352795, “Discovery of novel 1,5-benzodiazepine-2,4-dione derivatives as potential anticancer agents” (Bioorg Med Chem Lett, 2014):
Values after ≈ are worked out from the molar mass of the structure shown.

Key:
Assay type in all cases: functional, cell-based
A549 = experiment: Anticancer activity against human A549 cells assessed as growth inhibition after 48 hrs by MTT assay; conditions: A549, 48 h
Method in brief: (§1)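 Standard MTT assay on cells incubated with compound for 48 h, with 5-fluorouracil as the positive control. Results are reported as IC50.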

MCF7 = experiment: Anticancer activity against human MCF7 cells assessed as growth inhibition after 48 hrs by MTT assay; conditions: MCF7, 48 h; method in brief: as §1
[1] = Anticancer activity against human HCT116 cells assessed as growth inhibition after 48 hrs by MTT assay; conditions: HCT-116, 48 h; method in brief: as §1
HeLa = experiment: Anticancer activity against human HeLa cells assessed as growth inhibition after 48 hrs by MTT assay; method in brief: as §1
[2] = Anticancer activity against mouse LL/2 cells assessed as growth inhibition after 48 hrs by MTT assay; conditions: Lewis lung carcinoma; method in brief: as §1

| Structure (SMILES) | IC50 (A549) | IC50 (MCF7) | IC50 [1] | IC50 (HeLa) | IC50 [2] |
| --- | --- | --- | --- | --- | --- |
| CC(C)NC(=O)c1cccc2c1NC(=O)C(C(C)(C)C(=O)NCc1ccccc1)C(=O)N2 (centres undefined) | > 100 µg/mL |  |  |  |  |
| CC(C)(C)NC(=O)c1cccc2c1NC(=O)C(C(C)(C)C(=O)NCc1ccccc1)C(=O)N2 (centres undefined) | > 100 µg/mL |  |  |  |  |
| CC(C)(C(=O)NCc1ccccc1)C1C(=O)Nc2cccc(C(=O)NC3CC3)c2NC1=O (centres undefined) | > 100 µg/mL |  |  |  |  |
| CC(C)(C(=O)NCc1ccccc1)C1C(=O)Nc2cccc(C(=O)NCc3ccccc3)c2NC1=O (centres undefined) | 45.3 µg/mL (≈ 93.5 µM) | 91.2 µg/mL (≈ 188 µM) | 85 µg/mL (≈ 175 µM) | 42 µg/mL (≈ 86.7 µM) | 48.5 µg/mL (≈ 100 µM) |
| CC(C)(C(=O)NCc1ccccc1)C1C(=O)Nc2cccc(C(=O)NCc3cccc(C(F)(F)F)c3)c2NC1=O (centres undefined) | 80.5 µg/mL (≈ 146 µM) | 36.1 µg/mL (≈ 65.3 µM) | 46.1 µg/mL (≈ 83.4 µM) | 8.1 µg/mL (≈ 14.7 µM) | 30.5 µg/mL (≈ 55.2 µM) |
| Cc1ccc(CNC(=O)c2cccc3c2NC(=O)C(C(C)(C)C(=O)NCc2ccccc2)C(=O)N3)cc1Cl (centres undefined) | 59.4 µg/mL (≈ 111 µM) | 87 µg/mL (≈ 163 µM) | > 100 µg/mL | 16.7 µg/mL (≈ 31.3 µM) | 58.3 µg/mL (≈ 109 µM) |
| CC(C)(C(=O)NCc1ccccc1)C1C(=O)Nc2cccc(C(=O)NCc3ccc(F)c(Cl)c3)c2NC1=O (centres undefined) | 68.1 µg/mL (≈ 127 µM) | 68.2 µg/mL (≈ 127 µM) | 49.9 µg/mL (≈ 92.9 µM) | 21.1 µg/mL (≈ 39.3 µM) | 66.8 µg/mL (≈ 124 µM) |
| Cc1ccc(CNC(=O)c2cccc3c2NC(=O)C(C(C)(C)C(=O)NCc2ccccc2)C(=O)N3)cc1 (centres undefined) | > 100 µg/mL |  |  |  |  |
| CC(C)(C(=O)NCc1ccccc1)C1C(=O)Nc2cccc(C(=O)NCc3cc(F)ccc3F)c2NC1=O (centres undefined) | 43.1 µg/mL (≈ 82.8 µM) | 74.8 µg/mL (≈ 144 µM) | 80.1 µg/mL (≈ 154 µM) | 25.1 µg/mL (≈ 48.2 µM) | 40.2 µg/mL (≈ 77.2 µM) |
| CC(C)(C(=O)NCc1ccccc1)C1C(=O)Nc2cccc(C(=O)NCc3c(F)ccc(F)c3F)c2NC1=O (centres undefined) | 97.7 µg/mL (≈ 181 µM) |  |  |  |  |
| CC(C)(C(=O)NCc1ccccc1)C1C(=O)Nc2cccc(C(=O)NCc3ccccn3)c2NC1=O (centres undefined) | > 100 µg/mL |  |  |  |  |
| CC(C)(C(=O)NCc1ccccc1)C1C(=O)Nc2cccc(C(=O)Nc3ccccc3)c2NC1=O (centres undefined) | 85.3 µg/mL (≈ 181 µM) | 21.3 µg/mL (≈ 45.3 µM) | 26.6 µg/mL (≈ 56.5 µM) | 41.9 µg/mL (≈ 89 µM) | 29.3 µg/mL (≈ 62.3 µM) |
| CC(C)(C(=O)NCc1ccccc1)C1C(=O)Nc2cccc(C(=O)Nc3cccc(C(F)(F)F)c3)c2NC1=O (centres undefined) | 27.8 µg/mL (≈ 51.6 µM) | 10 µg/mL (≈ 18.6 µM) | 20.5 µg/mL (≈ 38.1 µM) | 42 µg/mL (≈ 78 µM) | 17.6 µg/mL (≈ 32.7 µM) |
| CC(C)(C(=O)NCc1ccccc1)C1C(=O)Nc2cccc(C(=O)Nc3cccc(Cl)c3)c2NC1=O (centres undefined) | 56.2 µg/mL (≈ 111 µM) | 11.2 µg/mL (≈ 22.2 µM) | 17.3 µg/mL (≈ 34.3 µM) | 24 µg/mL (≈ 47.5 µM) | 17.1 µg/mL (≈ 33.9 µM) |
| CC(C)(C(=O)NCc1ccccc1)C1C(=O)Nc2cccc(C(=O)Nc3ccccc3F)c2NC1=O (centres undefined) | 96.1 µg/mL (≈ 197 µM) |  |  |  |  |
| CC(C)(C(=O)NCc1ccccc1)C1C(=O)Nc2cccc(C(=O)Nc3ccc(C(F)(F)F)cc3)c2NC1=O (centres undefined) | > 100 µg/mL |  |  |  |  |
| CC(C)(C(=O)NCc1ccccc1)C1C(=O)Nc2cccc(C(=O)Nc3cccc(F)c3F)c2NC1=O (centres undefined) | 80.4 µg/mL (≈ 159 µM) | 21 µg/mL (≈ 41.5 µM) | 25 µg/mL (≈ 49.4 µM) | 37.8 µg/mL (≈ 74.6 µM) | 32.9 µg/mL (≈ 65 µM) |
| CC(C)(C(=O)NCc1ccccc1)C1C(=O)Nc2cccc(C(=O)Nc3ccc(F)cc3F)c2NC1=O (centres undefined) | > 100 µg/mL |  |  |  |  |
| CC(C)(C(=O)NCc1ccccc1)C1C(=O)Nc2cccc(C(=O)Nc3cc(Cl)ccc3F)c2NC1=O (centres undefined) | 63.3 µg/mL (≈ 121 µM) | 20.4 µg/mL (≈ 39 µM) | 21.3 µg/mL (≈ 40.7 µM) | 35.4 µg/mL (≈ 67.7 µM) | 19.3 µg/mL (≈ 36.9 µM) |
| CC(C)(C(=O)NCc1ccccc1)C1C(=O)Nc2cccc(C(=O)Nc3ccc(F)c(F)c3F)c2NC1=O (centres undefined) | > 100 µg/mL |  |  |  |  |
| O=c1[nH]cc(F)c(=O)[nH]1 [FLUOROURACIL] |  | 12.1 µg/mL (≈ 93 µM) | 4.8 µg/mL (≈ 36.9 µM) | 5.7 µg/mL (≈ 43.8 µM) | 2.9 µg/mL (≈ 22.3 µM) |
